Data: publication PMC11310207 (Scientific Reports, 2024)
Like-named read-outs stand apart in the source and are kept apart here. Ends that are not written are not given here. Peptide text beside a SMILES is read from it. * marks the point of attachment. 5FAM = O=C1OC2(c3ccc(O)cc3Oc3cc(O)ccc32)c2ccc(C(=O)*)cc21

Legend:
rNln E475A = rNln E475A (Rattus norvegicus, UniProt P42676, E498A); assay type: binding
In short: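 Rat Nln (Met37–Ser704, E475A) with a C-terminal 6xHis tag, expressed in E. coli BL21(DE3) and purified by Ni-affinity and SEC. FAM-labelled Dyn A peptides (FAM replacing Tyr1; 18 nM final) were mixed with 0–50 µM Nln in aCSF (0.2 µM ZnSO4, pH 7.2) plus 0.01% Triton X-100. Polarization was read at 25 °C (ex 485/em 535 nm). ΔmP versus no-Nln was fitted to one-site binding with ligand depletion for KD.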

recombinant human Nln [1] = target: T1, recombinant human Nln (Homo sapiens, UniProt Q9BYT8); conditions: read-out: Ki (published value); inhibition of Nln; cited from earlier work
recombinant human Nln [2] = target: T1, recombinant human Nln; assay: Competition of Dyn A peptides with quenched fluorogenic Nln substrate; assay type: biochemical
In short: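 N-terminally 6xHis-tagged human Nln (Ser38–Pro704) was incubated in aCSF at 37 °C with 15 µM quenched substrate Mca-Pro-Leu-Gly-Pro-D-Lys(DNP)-OH, ± Dyn A peptide at 0.1–100 µM. Fluorescence was recorded continuously for 20 min under initial-velocity conditions (<10% substrate consumed). V0 was expressed as % of the no-peptide control and fitted to three-parameter log(inhibitor)–response to give IC50. Ki was calculated by Cheng–Prusoff (Km 8 µM). n=4, duplicates.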

Sequence of rNln E475A (P42676 37-704 E498A): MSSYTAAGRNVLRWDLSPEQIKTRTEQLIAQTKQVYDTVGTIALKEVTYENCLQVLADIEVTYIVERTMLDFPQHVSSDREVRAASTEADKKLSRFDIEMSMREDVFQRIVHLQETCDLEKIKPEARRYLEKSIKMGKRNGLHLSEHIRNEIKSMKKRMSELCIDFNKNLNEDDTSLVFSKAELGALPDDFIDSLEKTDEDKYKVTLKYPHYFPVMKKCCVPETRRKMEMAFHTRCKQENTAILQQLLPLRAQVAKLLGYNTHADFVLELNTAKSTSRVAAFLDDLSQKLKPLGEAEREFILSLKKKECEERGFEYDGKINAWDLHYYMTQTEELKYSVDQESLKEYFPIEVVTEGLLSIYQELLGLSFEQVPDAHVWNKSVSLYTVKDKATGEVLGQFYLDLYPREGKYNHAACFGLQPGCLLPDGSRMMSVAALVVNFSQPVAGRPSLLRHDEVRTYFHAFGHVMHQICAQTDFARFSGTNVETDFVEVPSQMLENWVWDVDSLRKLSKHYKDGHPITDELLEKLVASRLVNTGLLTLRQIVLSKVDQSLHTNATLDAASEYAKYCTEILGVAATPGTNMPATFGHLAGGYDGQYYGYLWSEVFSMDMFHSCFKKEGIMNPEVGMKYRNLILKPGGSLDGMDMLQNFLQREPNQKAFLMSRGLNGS
T1 sequence (Q9BYT8 38-704): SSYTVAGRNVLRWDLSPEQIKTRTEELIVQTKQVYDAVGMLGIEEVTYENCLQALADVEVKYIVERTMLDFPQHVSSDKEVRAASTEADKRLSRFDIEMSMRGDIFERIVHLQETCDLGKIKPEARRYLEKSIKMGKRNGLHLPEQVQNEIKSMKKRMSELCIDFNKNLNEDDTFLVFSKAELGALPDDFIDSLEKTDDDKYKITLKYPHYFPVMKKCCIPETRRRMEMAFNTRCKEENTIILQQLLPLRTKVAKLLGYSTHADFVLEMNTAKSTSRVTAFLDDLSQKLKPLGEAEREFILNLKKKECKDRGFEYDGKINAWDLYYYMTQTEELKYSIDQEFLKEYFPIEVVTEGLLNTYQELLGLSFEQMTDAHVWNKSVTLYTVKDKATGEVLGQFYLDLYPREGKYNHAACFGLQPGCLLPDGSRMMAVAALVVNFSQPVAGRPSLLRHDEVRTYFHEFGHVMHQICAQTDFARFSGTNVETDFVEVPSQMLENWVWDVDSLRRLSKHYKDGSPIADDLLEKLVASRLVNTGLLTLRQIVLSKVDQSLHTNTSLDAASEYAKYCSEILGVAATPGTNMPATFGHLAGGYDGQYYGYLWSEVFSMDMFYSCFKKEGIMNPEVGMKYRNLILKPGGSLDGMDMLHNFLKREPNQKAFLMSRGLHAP

Row | Compound | Kd (rNln E475A) [µM] | Ki (recombinant human Nln [2]) [µM] | also measured
1 | CC[C@H](C)[C@H](NC(=O)[C@H](CCCNC(=N)N)NC(=O)[C@H](CCCNC(=N)N)NC(=O)[C@H](CC(C)C)NC(=O)[C@H](Cc1ccccc1)NC(=O)CNC(=O)CNC(=O)c1ccc2c(c1)C(=O)OC21c2ccc(O)cc2Oc2cc(O)ccc21)C(=O)N[C@@H](CCCNC(=N)N)C(=O)N1CCC[C@H]1C(=O)O [FAM-^2GGFLRRIRP^10] (5FAM-GGFLRRIRP-OH) | 8.46 | – | –
2 | CC[C@H](C)[C@H](NC(=O)[C@H](CCCNC(=N)N)NC(=O)[C@H](CCCNC(=N)N)NC(=O)[C@H](CC(C)C)NC(=O)[C@H](Cc1ccccc1)NC(=O)CNC(=O)CNC(=O)[C@@H](N)Cc1ccc(O)cc1)C(=O)N[C@@H](CCCNC(=N)N)C(=O)N1CCC[C@H]1C(=O)N[C@@H](CCCCN)C(=O)N[C@@H](CC(C)C)C(=O)N[C@@H](CCCCN)C(=O)O [Dyn A (1–13)] | – | – | Ki (recombinant human Nln [1]): 1.19 µM
3 | CC[C@H](C)[C@H](NC(=O)[C@H](CCCNC(=N)N)NC(=O)[C@H](CCCNC(=N)N)NC(=O)[C@H](CC(C)C)NC(=O)[C@H](Cc1ccccc1)NC(=O)CNC(=O)CNC(=O)c1ccc2c(c1)C(=O)OC21c2ccc(O)cc2Oc2cc(O)ccc21)C(=O)N[C@@H](CCCNC(=N)N)C(=O)N1CCC[C@H]1C(=O)N[C@@H](CCCCN)C(=O)N[C@@H](CC(C)C)C(=O)N[C@@H](CCCCN)C(=O)N[C@@H](Cc1c[nH]c2ccccc12)C(=O)N[C@@H](CC(=O)O)C(=O)N[C@@H](CC(N)=O)C(=O)N[C@@H](CCC(N)=O)C(=O)O [FAM-^2GGFLRRIRPKLKWDNQ^17] | 3.26 | – | –
4 | YGGFLRRIR [Dyn A (1–9)] | – | ~6 | –
5 | CC[C@H](C)[C@H](NC(=O)[C@H](CCCNC(=N)N)NC(=O)[C@H](CCCNC(=N)N)NC(=O)[C@H](CC(C)C)NC(=O)[C@H](Cc1ccccc1)NC(=O)CNC(=O)CNC(=O)[C@@H](N)Cc1ccc(O)cc1)C(=O)N[C@@H](CCCNC(=N)N)C(=O)N1CCC[C@H]1C(=O)N[C@@H](CCCCN)C(=O)N[C@@H](CC(C)C)C(=O)N[C@@H](CCCCN)C(=O)N[C@@H](Cc1c[nH]c2ccccc12)C(=O)N[C@@H](CC(=O)O)C(=O)N[C@@H](CC(N)=O)C(=O)N[C@@H](CCC(N)=O)C(=O)O [Dyn A (1–17)] | – | ~6 | –
6 | CC[C@H](C)[C@H](NC(=O)[C@H](CCCNC(=N)N)NC(=O)[C@H](CCCNC(=N)N)NC(=O)[C@H](CC(C)C)NC(=O)[C@H](Cc1ccccc1)NC(=O)CNC(=O)CNC(=O)c1ccc2c(c1)C(=O)OC21c2ccc(O)cc2Oc2cc(O)ccc21)C(=O)N[C@@H](CCCNC(=N)N)C(=O)N1CCC[C@H]1C(=O)N[C@@H](CCCCN)C(=O)N[C@@H](CC(C)C)C(=O)N[C@@H](CCCCN)C(=O)O [FAM-^2GGFLRRIRPKLK^13] | 4.69 | – | –
